This note sets out measurements from ChEMBL document CHEMBL4765301, “Discovery of novel TNNI3K inhibitor suppresses pyroptosis and apoptosis in murine myocardial infarction injury” (Eur J Med Chem, 2020).

Assay [1] concerns H9c2. The assay is described as follows: Inhibition of OGD-induced apoptosis in rat H9c2 cells assessed as late apoptotic cells at 0.5 uM incubated for 24 hrs by annexinV-FITC and PI staining based flow cytometry analysis (reference value: 9 %). It is filed as functional.
Assay [2] has as its system H9c2. The assay can be described thus: Inhibition of OGD-induced apoptosis in rat H9c2 cells assessed as reduction in ASC level at 0.5 to 1 uM by Western blot analysis. It is filed as functional, cell-based. To be noted: dose 0.5-1 µM. Summed up: (§1)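 H9c2 cells under OGD were treated with saline or 0.5 or 1.0 µM inhibitor. Cells were trypsinised, washed in cold PBS, lysed in RIPA with sonication and centrifuged 30 min. Total protein was quantified and separated by SDS-PAGE, then transferred to PVDF. Blots were probed with primary and secondary antibodies and detected by ECL.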

Assay [3] deals with H9c2. The assay can be described thus: Inhibition of OGD-induced apoptosis in rat H9c2 cells assessed as reduction in GSDMD activation at 0.5 to 1 uM by Western blot analysis. It is filed as functional, cell-based. The following applies: dose 0.5-1 µM. Summed up:
as §1

Assay [4] deals with H9c2. The assay is described as follows: Cytoprotective activity against OGD-induced cell death in rat H9c2 cells assessed as cell viability at 10 uM incubated for 24 hrs by MTT assay (reference value: 42.08 to 49.11 %). It is filed as functional. The following applies: read-out: Activity.
In assay [5] the test system is Mus musculus. The assay can be described thus: In vivo inhibition of TNNI3K in C57BL/6 mouse at 25 mg/kg, ip administered for 28 days and measured on day 28 by immunohistochemical staining based fluorescence microscopy. To be noted: time 28.0 day. It is filed as functional, organism-based. Summed up: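 Male C57BL/6 mice (5-6 weeks) with LAD-ligation MI; sham, saline or 25 mg/kg ip every two days, n=4, 28 days. Heart sections given EDTA (pH 8.0) or citrate (pH 6.0) microwave antigen retrieval, then primary antibody 30-40 min at 37°C. Detection by HRP polymer secondary with DAB (IHC) or fluorescent secondary (IF). Positive cells were quantified.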

Assay [6] relates to H9c2. The assay can be described thus: Cytoprotective activity against OGD-induced cell death in rat H9c2 cells assessed as cell viability at 1 uM incubated for 24 hrs by MTT assay (reference value: 42.08 to 49.11 %). It is filed as functional. To be noted: read-out: Activity.
In assay [7] the target is Vascular endothelial growth factor receptor 2 (Homo sapiens) (UniProt P35968). The assay can be described thus: Inhibition of recombinant human KDR (790 to end residues) assessed as residual activity at 1 uM using myelin basic protein as substrate incubated for 40 mins by [gamma-33P]-ATP scintillation counting based radiometry assay relative to control.
Chain of Vascular endothelial growth factor receptor 2 (Homo sapiens) (P35968 whole entry): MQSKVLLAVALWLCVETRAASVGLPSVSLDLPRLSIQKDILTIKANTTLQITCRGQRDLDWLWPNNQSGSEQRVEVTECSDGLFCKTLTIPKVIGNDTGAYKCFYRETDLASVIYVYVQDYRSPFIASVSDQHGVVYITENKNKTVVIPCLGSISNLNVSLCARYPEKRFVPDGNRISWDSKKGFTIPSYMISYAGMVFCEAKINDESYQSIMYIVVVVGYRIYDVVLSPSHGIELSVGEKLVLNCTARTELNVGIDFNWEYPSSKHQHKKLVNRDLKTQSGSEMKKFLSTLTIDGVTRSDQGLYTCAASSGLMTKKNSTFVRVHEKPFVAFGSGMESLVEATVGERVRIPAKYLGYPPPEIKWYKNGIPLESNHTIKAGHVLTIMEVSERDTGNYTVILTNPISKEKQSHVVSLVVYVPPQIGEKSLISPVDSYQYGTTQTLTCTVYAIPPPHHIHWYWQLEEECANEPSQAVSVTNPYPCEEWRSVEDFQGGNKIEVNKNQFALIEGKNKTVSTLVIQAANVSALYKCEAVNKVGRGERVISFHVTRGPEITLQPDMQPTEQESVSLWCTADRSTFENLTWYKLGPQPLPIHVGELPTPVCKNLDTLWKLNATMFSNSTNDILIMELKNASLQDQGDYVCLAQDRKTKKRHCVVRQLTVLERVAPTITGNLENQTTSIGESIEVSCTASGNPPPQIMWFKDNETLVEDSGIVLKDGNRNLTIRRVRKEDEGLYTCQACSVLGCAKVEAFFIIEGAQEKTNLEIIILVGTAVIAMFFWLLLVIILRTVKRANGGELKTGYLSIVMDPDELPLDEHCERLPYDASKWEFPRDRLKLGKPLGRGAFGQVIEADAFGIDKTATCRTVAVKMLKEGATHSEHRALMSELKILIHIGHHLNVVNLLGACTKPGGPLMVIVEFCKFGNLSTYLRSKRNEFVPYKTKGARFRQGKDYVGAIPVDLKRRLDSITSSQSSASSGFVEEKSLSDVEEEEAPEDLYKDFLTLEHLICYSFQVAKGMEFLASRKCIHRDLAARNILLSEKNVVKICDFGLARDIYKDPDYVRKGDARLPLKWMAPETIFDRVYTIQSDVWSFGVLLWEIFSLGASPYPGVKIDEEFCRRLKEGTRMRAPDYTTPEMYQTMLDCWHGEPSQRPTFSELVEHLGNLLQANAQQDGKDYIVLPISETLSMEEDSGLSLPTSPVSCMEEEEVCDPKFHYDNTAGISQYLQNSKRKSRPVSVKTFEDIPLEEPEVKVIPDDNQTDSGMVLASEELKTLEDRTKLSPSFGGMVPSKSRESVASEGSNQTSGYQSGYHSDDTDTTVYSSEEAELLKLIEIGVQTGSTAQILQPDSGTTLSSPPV
In assay [8] the test system is H9c2. The assay is described as follows: Cytoprotective activity against OGD-induced cell death in rat H9c2 cells assessed as cell viability incubated for 24 hrs by LDH release assay. It is filed as functional, cell-based. The following applies: dose 0.5-1 µM. Summed up:
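OGD-exposed H9c2 cells were treated with 0.5 or 1.0 µM inhibitor for 24 h. LDH released into the culture medium was measured with a commercial LDH cytotoxicity kit.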

Assay [9] deals with H9c2. The assay is described as follows: Inhibition of OGD-induced apoptosis in rat H9c2 cells assessed as necrotic cells at 1 uM incubated for 24 hrs by annexinV-FITC and PI staining based flow cytometry analysis (reference value: 2.45 %). In kind it is functional.
Assay [10] addresses Mitogen-activated protein kinase 1 and 3 (ERK2 and ERK1) (Rattus norvegicus) (UniProt P63086+P21708). The assay can be described thus: Inhibition of ERK1/2 phosphorylation in rat H9c2 cells at 0.5 to 1 uM by Western blot analysis. It is filed as cell-based. The following applies: dose 0.5-1 µM. Summed up:
as §1

The test system of assay [11] is H9c2. The assay can be described thus: Inhibition of OGD-induced apoptosis in rat H9c2 cells assessed as reduction in NLRP3 level at 0.5 to 1 uM by immunofluorescence staining based fluorescence microscopy. It is filed as functional, cell-based. The following applies: dose 0.5-1 µM. Summed up: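 In OGD-exposed H9c2 cells treated with 0.5 or 1.0 µM inhibitor, intracellular distribution and co-localisation of caspase-1 and NLRP3 were assessed by immunofluorescence microscopy.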

The target of assay [12] is T1, Serine/threonine-protein kinase TNNI3K (Homo sapiens, UniProt Q59H18).
T1 sequence (Q59H18 whole entry): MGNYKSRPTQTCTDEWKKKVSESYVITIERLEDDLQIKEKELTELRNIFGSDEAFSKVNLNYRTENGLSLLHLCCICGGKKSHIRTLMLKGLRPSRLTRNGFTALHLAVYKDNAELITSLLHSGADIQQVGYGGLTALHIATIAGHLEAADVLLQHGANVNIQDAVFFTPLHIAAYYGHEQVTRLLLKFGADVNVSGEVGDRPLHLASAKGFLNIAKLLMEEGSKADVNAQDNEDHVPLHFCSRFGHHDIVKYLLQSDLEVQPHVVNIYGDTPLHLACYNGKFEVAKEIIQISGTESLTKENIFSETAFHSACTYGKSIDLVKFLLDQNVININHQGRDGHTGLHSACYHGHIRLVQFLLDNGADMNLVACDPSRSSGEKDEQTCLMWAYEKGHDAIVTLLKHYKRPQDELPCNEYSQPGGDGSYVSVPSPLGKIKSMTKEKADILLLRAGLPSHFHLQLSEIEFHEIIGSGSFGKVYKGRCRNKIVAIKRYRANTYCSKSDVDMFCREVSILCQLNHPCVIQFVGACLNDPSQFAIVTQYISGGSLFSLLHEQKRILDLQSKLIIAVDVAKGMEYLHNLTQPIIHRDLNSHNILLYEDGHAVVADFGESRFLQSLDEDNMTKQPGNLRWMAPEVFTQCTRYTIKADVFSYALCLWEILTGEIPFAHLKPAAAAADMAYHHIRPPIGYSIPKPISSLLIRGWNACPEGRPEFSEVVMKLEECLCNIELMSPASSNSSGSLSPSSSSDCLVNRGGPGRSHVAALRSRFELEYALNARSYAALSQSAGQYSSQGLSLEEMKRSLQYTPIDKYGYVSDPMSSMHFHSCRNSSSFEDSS
The assay is described as follows: Inhibition of TNNI3K (unknown origin) using biotinylated CTnI as substrate by HTRF analysis. Summed up:
(§2)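 TNNI3K was assayed by HTRF using a GST-tagged TNNI3K kinase domain and a biotinylated cardiac troponin I substrate peptide, followed by the two HTRF detection reagents. Compounds were screened at 1.0 µM, then IC50s were determined.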

The target in assay [13] is T2, Serine/threonine-protein kinase TNNI3K (Homo sapiens) (UniProt Q59H18).
T2 sequence (whole entry): T1 sequence (Q59H18 whole entry)
The assay is described as follows: Inhibition of TNNI3K (unknown origin) assessed as residual activity at 1 uM using biotinylated CTnI as substrate by HTRF analysis relative to control. Summed up:
as §2

Calls of active or inactive are those of the source. The rule behind the calls is not given here.

Chain of Mitogen-activated protein kinase 1 and 3 (ERK2 and ERK1) (Rattus norvegicus) (P21708 whole entry, looked up): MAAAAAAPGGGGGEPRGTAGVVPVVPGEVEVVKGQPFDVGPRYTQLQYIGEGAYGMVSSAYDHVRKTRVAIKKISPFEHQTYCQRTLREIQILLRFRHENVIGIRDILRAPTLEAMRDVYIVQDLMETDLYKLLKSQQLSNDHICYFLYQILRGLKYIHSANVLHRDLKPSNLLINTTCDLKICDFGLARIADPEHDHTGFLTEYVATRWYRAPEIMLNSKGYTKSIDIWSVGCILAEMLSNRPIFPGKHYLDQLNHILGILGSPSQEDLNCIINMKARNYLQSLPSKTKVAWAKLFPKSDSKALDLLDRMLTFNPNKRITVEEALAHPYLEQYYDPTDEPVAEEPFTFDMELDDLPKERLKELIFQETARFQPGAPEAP
Chain of Mitogen-activated protein kinase 1 and 3 (ERK2 and ERK1) (Rattus norvegicus) (P63086 whole entry, looked up): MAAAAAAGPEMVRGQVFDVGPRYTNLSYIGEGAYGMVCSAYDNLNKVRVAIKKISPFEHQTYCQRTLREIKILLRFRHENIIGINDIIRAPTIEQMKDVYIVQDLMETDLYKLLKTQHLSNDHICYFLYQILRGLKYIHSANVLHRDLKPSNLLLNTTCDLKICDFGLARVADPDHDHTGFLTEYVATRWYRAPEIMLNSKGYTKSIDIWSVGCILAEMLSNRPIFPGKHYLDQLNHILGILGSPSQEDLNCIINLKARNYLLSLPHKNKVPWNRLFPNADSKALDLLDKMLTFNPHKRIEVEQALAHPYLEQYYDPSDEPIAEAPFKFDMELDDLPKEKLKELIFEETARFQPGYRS

Take `CN(C)CCCN1CCc2c(sc3ncnc(Nc4ccc(N(C)C)c(NC(=O)c5ccco5)c4)c23)C1`: the inhibition at 0.5 µM in assay [1] worked out at 7.15%. In addition, the inhibition entry in assay [2], in assay [3], in assay [5] and in assay [11] was “Active” throughout. Besides, the viability at 10 µM in assay [4] was found to be 89%. In [6], the viability at 1 µM turned out to be 73.8%. The Activity in assay [7] is 80%; in assay [8] it was “Dose-dependent effect”; in assay [13], 28%. The inhibition at 1 µM in assay [9] was 1.07%. Also, the inhibition entry in assay [10] was “inactive”. Also, the IC50 in assay [12] was 240 nM.
